Series [1] concerns rabbit reticulocyte ribosomes. In words: in vitro translation in rabbit reticulocyte lysate. Format: biochemical. The conditions noted are these: firefly luciferase synthesis, mean ± SD, triplicate. An outline of the steps: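 Cell-free translation in rabbit reticulocyte lysate with firefly luciferase mRNA and serially diluted test compound. Incubated 37°C for 35 min, stopped on ice, then luciferase luminescence measured. IC50 is the concentration halving functional luciferase synthesis, taken from dose-response curves; mean ± SD, triplicate.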

The test system of series [2] is hybrid bacterial ribosomes carrying the cytoplasmic A site. The series can be described thus: cell-free translation assay, cytosolic hybrid ribosomes. Format: biochemical, Homo sapiens. The conditions noted are these: firefly luciferase synthesis, mean ± SD, triplicate. The essentials:
(§1)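 Hybrid 70S ribosomes purified from recombinant Mycobacterium smegmatis strains derived from a ΔrrnB single-rRNA-operon strain. Reactions contained 0.25 µM ribosomes, 4 µg firefly luciferase mRNA, 40% (vol/vol) M. smegmatis S100 extract, 200 µM amino acids and 0.4 mg/ml tRNAs, with S30 premix as energy source. Serially diluted test compound added; 37°C for 35 min, stopped on ice. Luciferase luminescence read; IC50 from dose-response curves; mean ± SD, triplicate.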

The subject of series [3] is hybrid bacterial ribosomes carrying the mitochondrial mutant A1555G deafness A site. In words: cell-free translation assay, mitochondrial deafness hybrid ribosomes. Format: biochemical, Homo sapiens. The conditions noted are these: firefly luciferase synthesis, mean ± SD, triplicate. An outline of the steps: as §1
In series [4] the test system is hybrid bacterial ribosomes carrying the mitochondrial A site. The series can be described thus: cell-free translation assay, mitochondrial hybrid ribosomes. Format: biochemical, Homo sapiens. The note with it: firefly luciferase synthesis, mean ± SD, triplicate. An outline of the steps:
as §1

The next series relates to outer hair cells. The series can be described thus: quantification of outer hair cell loss in cochlear surface preparations. Format: in vivo. The note with it: guinea pig, 140 mg/kg, 14 days. An outline of the steps:
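Guinea pigs dosed subcutaneously once daily for 14 days. After the final ABR (3 weeks post-treatment), cochleae were split into apical, middle and basal segments. Segments were permeabilized in 3% Triton X-100 for 30 min at RT, washed in PBS and stained with rhodamine phalloidin (1:100) for 1 h at RT. Consecutive 0.19-mm fields from the apex were scored blind for missing outer hair cells against a normative database.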

The nature of series [5]: general toxicity in the guinea pig chronic ototoxicity study. Format: in vivo. An outline of the steps: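 Male Hartley guinea pigs, about 200 g initially, acclimated 1 week. […] Animals were followed for death and body weight through the study, which included ABR testing before treatment and 3 weeks after treatment ended.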
The test system of series [6] is recombinant bacterial ribosomes with point mutation G1491C in the A site. In words: cell-free ribosomal translation assay, G1491C mutant. Format: biochemical, Mycobacterium smegmatis. The essentials:
(§2)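 Purified 70S hybrid ribosomes, wild-type or carrying the single A-site point mutation, came from M. smegmatis strains with a single rRNA operon. Each was translated with firefly luciferase mRNA, 40% (vol/vol) M. smegmatis S100 extract, amino acids, 0.4 mg/ml tRNAs and S30 premix energy, plus serially diluted test compound, for 35 min at 37°C. Luciferase luminescence gave IC50s (triplicate means ± SD), expressed as mutant/wild-type IC50 ratio.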

Series [7] concerns Escherichia coli isolates. In words: MIC by broth microdilution, clinical isolates. Format: cell-based. An outline of the steps: (§3)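 Clinical isolates from a university diagnostic microbiology department. MIC determined by broth microdilution in microtiter plates, incubated overnight.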
The subject of series [8] is mitochondrial A1555G mutant hybrid ribosomes. The series can be described thus: ribosomal damage index, mitochondrial A1555G mutant hybrid. It is filed as biochemical, Homo sapiens. The conditions noted are these: 1/IC50 × misreading at IC50/misreading in the absence of the drug × 100. An outline of the steps:
(§4)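 Misreading gain-of-function assay: firefly luciferase mRNA with His245 CAC replaced by near-cognate Arg245 CGC, alongside wild-type firefly mRNA, translated in vitro with renilla luciferase mRNA as internal control. Misreading is the mutant firefly/renilla ratio relative to the wild-type firefly/renilla ratio.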

The subject of series [9] is cytosolic hybrid ribosomes. The series can be described thus: ribosomal damage index, cytosolic hybrid. The note with it: 1/IC50 × misreading at IC50/misreading in the absence of the drug × 100. It is filed as biochemical, Homo sapiens. An outline of the steps:
as §4

For the next series, the system named is S. aureus MRSA AG041. In words: neutropenic murine model of Staphylococcus aureus septicemia. It is filed as in vivo. The note with it: at the highest dose tested; subcutaneous (Fig. 2C and F).
Series [10] concerns rabbit reticulocyte ribosomes. The series can be described thus: ribosomal damage index, native cytosolic eukaryotic ribosomes. It is filed as biochemical. The conditions noted are these: 1/IC50 × misreading at IC50/misreading in the absence of the drug × 100. The essentials: as §4
For series [11], the system named is mitochondrial hybrid ribosomes. In words: ribosomal damage index. Format: biochemical, Homo sapiens. The note with it: 1/IC50 × misreading at IC50/misreading in the absence of the drug × 100. An outline of the steps:
as §4

The subject of series [12] is recombinant bacterial ribosomes with point mutation A1408G in the A site. In words: cell-free ribosomal translation assay, A1408G mutant. Format: biochemical, Mycobacterium smegmatis. The essentials:
as §2

Series [13] has as its system Staphylococcus aureus (MRSA) isolates. The series can be described thus: MIC by broth microdilution, clinical isolates. Format: cell-based. The essentials:
as §3

Values after ≈ are worked out from the molar mass of the structure shown. Bounds are passed on as bounds.

As to `NC[C@@H]1O[C@H](O[C@H]2[C@@H](O)[C@H](O[C@@H]3[C@@H](O)[C@H](N)C[C@H](N)[C@H]3O[C@H]3O[C@H](CO)C[C@H](O)[C@H]3N)O[C@@H]2CO)[C@H](N)[C@@H](O)[C@@H]1O` [4′ Deoxy paromomycin], the “IC50 with eukaryotic A sites in the ribosome: Rabbit reticulocytes” value in series [1] was determined as 17.3 ± 4.2 µg/mL. Also, the “IC50 with eukaryotic A sites in the ribosome: Cytosolic wild-type” value (“IC50 … Cytosolic wild-type” for short) in [2] is 28.4 ± 13.8 µg/mL. For the same molecule, the “IC50 with eukaryotic A sites in the ribosome: Mitochondrial mutant A1555G” value (“IC50 … Mitochondrial mutant A1555G” for short) in series [3] amounted to 24.2 ± 10.5 µg/mL. In series [4], the “IC50 with eukaryotic A sites in the ribosome: Mitochondrial wild-type” value (“IC50 … Mitochondrial wild-type” for short) stood at 74.1 ± 12.4 µg/mL.
In the case of `NC[C@@H]1O[C@H](O[C@H]2[C@@H](O)[C@H](O[C@@H]3[C@@H](O)[C@H](N)C[C@H](N)[C@H]3O[C@H]3O[C@@H]4CO[C@@H](CCc5ccccc5)O[C@H]4[C@H](O)[C@H]3N)O[C@@H]2CO)[C@H](N)[C@@H](O)[C@@H]1O` [4′,6′-O-(3-Phenylpropylidene) paromomycin], in series [2], the “IC50 … Cytosolic wild-type” value was found to be 150.5 ± 28.0 µg/mL. For the same molecule, the “IC50 … Mitochondrial mutant A1555G” value in series [3] stood at 126.9 ± 54.4 µg/mL. Besides, the “IC50 … Mitochondrial wild-type” value in series [4] came out at 305.7 ± 74.1 µg/mL.
Take `NCC1OC(OC2C(CO)OC(OC3C(O)C(N)CC(N)C3OC3OC(CO)C(OCCCc4ccccc4)C(O)C3N)C2O)C(N)C(O)C1O` (stereo not shown) [4′-O-(3-Phenylpropyl) paromomycin]: the “IC50 … Cytosolic wild-type” value in series [2] was 268.57 ± 54.97 µg/mL. Also, in [3], the “IC50 … Mitochondrial mutant A1555G” value was determined as 105.68 ± 39.23 µg/mL. Further, the “IC50 … Mitochondrial wild-type” value in series [4] worked out at 49.85 ± 15.39 µg/mL.
With `CNC(C)C1CCC(N)C(OC2C(N)CC(N)C(OC3OCC(C)(O)C(NC)C3O)C2O)O1` (stereo not shown) [Gentamicin], the entries for the “loss of outer hair cells in cochleae” value with outer hair cells and in the series with outer hair cells (listed as gentamicin) were “steep rise of hair cell loss from the middle cochlea to complete loss at the base” and “extensive loss of outer hair cells”, respectively. For the same molecule, the “signs of general toxicity” value is “significant weight loss” in series [5] (doses below 160 mg/kg) and “death” in series [5] (doses exceeding 160 mg/kg).
With `NC[C@@H]1O[C@H](O[C@H]2[C@@H](O)[C@H](O[C@@H]3[C@@H](O)[C@H](N)C[C@H](N)[C@H]3O[C@H]3O[C@H](CO)[C@@H](O)[C@H](O)[C@H]3N)O[C@@H]2CO)[C@H](N)[C@@H](O)[C@@H]1O` [Paromomycin], in series [1], the “IC50 with eukaryotic A sites in the ribosome: Rabbit reticulocytes” value was found to be 9.55 ± 4.94 µg/mL. The “ratio of the IC50 for the C1491 mutant ribosomes to the IC50 for the wild-type ribosomes” value in series [6] turned out to be 520. Further, the MIC was 16 to 32 µg/mL (≈ 26 to 52 µM) in series [7] (E. coli clinical isolate AG 001); 8 to 16 µg/mL (≈ 13 to 26 µM) in series [7] (E. coli clinical isolate AG 002); 8 to 16 µg/mL (≈ 13 to 26 µM) in series [7] (E. coli clinical isolate AG 003); 8 to 16 µg/mL (≈ 13 to 26 µM) in series [7] (E. coli clinical isolate AG 055); 4 µg/mL (≈ 6.5 µM) in [13] (S. aureus (MRSA) clinical isolate AG 038); over 256 µg/mL in series [13] (S. aureus (MRSA) clinical isolate AG 039). Moreover, the MIC in series [13] (S. aureus (MRSA) clinical isolate AG 042) was over 256 µg/mL; in series [13] (S. aureus (MRSA) clinical isolate AG 044), 4 to 8 µg/mL (≈ 6.5 to 13 µM); in [13] (S. aureus (MRSA) clinical isolate AG 045) it was 4 µg/mL (≈ 6.5 µM). In addition, in [8], the “Ribosomal damage index: Mitochondrial mutant A1555G” value came out at 125.0. The “Ribosomal damage index: Cytosolic wild-type” value in series [9] is recorded as 40.0. In [2], the “IC50 … Cytosolic wild-type” value was found to be 9.89 ± 2.73 µg/mL. In [3], the “IC50 … Mitochondrial mutant A1555G” value amounted to 5.77 ± 2.32 µg/mL. Also, in the series on S. aureus MRSA AG041, the “bacterial burden in the kidney” value is recorded as “below detectable limits”. Moreover, the “Ribosomal damage index: Rabbit ribosomes” value in series [10] was 120.0. In series [4], the “IC50 … Mitochondrial wild-type” value stood at 50.66 ± 13.33 µg/mL. Also, the “Ribosomal damage index: Mitochondrial wild-type” value in series [11] is recorded as 5.0. Also, in series [12], the “ratio of the IC50 for the G1408 mutant ribosomes to the IC50 for the wild-type ribosomes” value turned out to be 13.

By MIC is commonly meant the lowest concentration that inhibits growth of the organism. Low readings indicate a more susceptible organism, high ones a less susceptible organism.

(Values after PMC4196235 (mBio, 2014).)
